Data reported in publication PMC4207122 (Cell biology and toxicology, 2013).
Read-outs that look alike come from different tables or passages of the source.

Experiments:
[1] = system: DU145 human prostate carcinoma cells; experiment: Differential nuclear staining; assay type: cell-based
[2] = system: 22Rv1 human prostate cancer cells; experiment: Differential nuclear staining; assay type: cell-based
[3] = system: YT NK-like lymphoblastic lymphoma cells; experiment: Differential nuclear staining; assay type: cell-based
[4] = system: LNCaP human prostate cancer cells; experiment: Differential nuclear staining; assay type: cell-based
[5] = Differential nuclear staining; assay type: cell-based; conditions: mouse, wild type mouse embryonic fibroblasts (MEFs)
Calf Thymus (CT) DNA = experiment: Circular dichroism; assay type: binding; conditions: 20 h at 37 °C, pH 7.39 Tris/HCl buffer, up to ri 2.0 (molar ratio drug/DNA)
How it was run: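 Test compound stocks (1.5 mM) were freshly made in water and added to freshly prepared CT DNA (60 μM) in 5 mM Tris/HCl, 50 mM NaClO4, pH 7.39, at drug/DNA molar ratios of 0.5–2.0. Samples were incubated 20 h at 37 °C. Spectra were recorded at 25 °C over 220–420 nm, blank-corrected with noise reduction, and expressed as […].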

[6] = Differential nuclear staining; assay type: cell-based; conditions: human, MCF-10A non-transformed mammary epithelial cells
YT NK-like (YT) cells = experiment: Apoptosis/necrosis by annexin V-FITC and PI flow cytometry; assay type: cell-based; conditions: 18 h; for mode of cell death: KTZ 15 μM, CTZ 10 μM, complexes 20–60 μM
How it was run: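 YT NK-like cells were exposed to test compounds for 18 h, then handled on ice, stained together with annexin V-FITC and PI, and analysed by flow cytometry with about 10,000 events per sample. Controls were 0.3% v/v DMSO solvent, 600 μM H2O2 and untreated cells. Annexin-positive cells (early plus late) were summed as apoptotic, and PI-only cells counted as necrotic. Values are the mean of three independent measurements with SD.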

[7] = system: human cervical HeLa cancer cells; experiment: Differential nuclear staining; assay type: cell-based; conditions: for CC50: Homo sapiens, 20 h
[8] = system: all the cancer cells lines studied
in vitro = assay type: cell-based; conditions: human

SMILES | CC50 [2] [µM] | CC50 [4] [µM] | CC50 at 20 h [5] [µM] | change of CD spectrum of CT DNA (Calf Thymus (CT) DNA) | CC50 at 20 h [6] [µM] | CC50 ([1]; Homo sapiens, DU-145, 20 h) [µM] | mode of cell death (YT NK-like (YT) cells) | CC50 ([2]; Homo sapiens, 22Rv1, 20 h) [µM] | CC50 [7] [µM] | CC50 ([3]; 20 h) [µM] | CC50 ([4]; Homo sapiens, LNCaP, 20 h) [µM] | other results
Cc1ccc(C(C)C)cc1.Cc1ccc(C(C)C)cc1.[Cl][Ru][Cl].[Cl][Ru][Cl] [Compound C3, [Ru(p-cymene)Cl2]2] | 141 | 29 | – | – | – | – | – | – | – | – | – | CC50 [1]: 218 µM; CC50 [3]: 164 µM
CC(=O)N1CCN(c2ccc(OCC3COC(Cn4ccnc4)(c4ccc(Cl)cc4Cl)O3)cc2)CC1 (centres unmarked) [KTZ, ketoconazole] | – | – | 31.3 | no modifications | 37 | 28.6 | preferentially through apoptosis | 24.2 | 66.7 | 4.9 | 27.9 | –
Clc1ccccc1C(c1ccccc1)(c1ccccc1)n1ccnc1 [CTZ, clotrimazole] | – | – | 35.3 | no modifications | 79.4 | 43.6 | preferentially through apoptosis | 19.2 | 94.3 | 16.7 | 15.4 | cytotoxicity against cancer cell lines (in words) [8]: moderate cytotoxicity; CC50 at 20 h (in vitro): 95.3 µM; Relative Activity (R.A.) ([1]; DU145, relative to KTZ (1-6) or CTZ (7-12)): 1; apoptosis induced relative to any of the Ru-CTZ complexes (YT NK-like (YT) cells): ≥ 3 fold; Relative Activity (R.A.) ([2]; 22Rv1, relative to KTZ (1-6) or CTZ (7-12)): 1; Relative Activity (R.A.) ([7]; relative to KTZ (1-6) or CTZ (7-12)): 1; Relative Activity (R.A.) ([3]; YT, relative to KTZ (1-6) or CTZ (7-12)): 1; Relative Activity (R.A.) ([4]; LNCaP, relative to KTZ (1-6) or CTZ (7-12)): 1
C[SH](C)(=O)[Ru-]([Cl])([Cl])([Cl])([Cl])[SH](C)(C)=O.[Na+] [Compound C1, Na[trans-RuCl4(DMSO)2]] | 114 | 46.5 | – | – | – | – | – | – | – | – | – | –
